Data taken from ChEMBL document CHEMBL1149332, “Synthesis of benzoylpyrimidines as antagonists of the corticotropin-releasing factor-1 receptor” (Bioorg Med Chem Lett, 2004).

molecular target: T1, Corticotropin-releasing factor receptor 1 (Homo sapiens, UniProt P34998); assay: Inhibition of CRF-stimulated cAMP production in cells expressing CRF1 receptor; settings: not given
T1 sequence (P34998 whole entry): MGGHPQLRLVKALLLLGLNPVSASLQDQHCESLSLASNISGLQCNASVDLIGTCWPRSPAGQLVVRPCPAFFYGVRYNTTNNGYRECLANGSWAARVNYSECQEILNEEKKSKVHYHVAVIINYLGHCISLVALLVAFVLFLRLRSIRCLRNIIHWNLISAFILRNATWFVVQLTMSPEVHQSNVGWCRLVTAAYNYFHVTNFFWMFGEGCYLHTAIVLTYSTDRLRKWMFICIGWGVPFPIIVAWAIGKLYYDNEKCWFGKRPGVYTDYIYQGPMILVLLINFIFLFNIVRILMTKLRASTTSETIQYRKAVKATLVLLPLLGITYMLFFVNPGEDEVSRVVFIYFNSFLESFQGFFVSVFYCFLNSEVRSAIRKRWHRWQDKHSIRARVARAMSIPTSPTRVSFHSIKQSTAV
Procedure, shortened: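 CHO cells expressing the CRF1 receptor; antagonism of CRF-stimulated cAMP production measured over a range of compound concentrations, with IC50 taken from the concentration-response.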

IC50 [nM] | SMILES
1200 | CCCN(CC1CC1)c1nc(C)nc(C(=O)c2c(C)cc(C)cc2C)c1C
1000 | CCCN(CC1CC1)c1nc(C)nc(C(=O)c2c(OC)cc(OC)cc2OC)c1C

molecular target: Corticotropin releasing factor receptor (Rattus norvegicus, UniProt P47866+P35353); assay: Inhibition of CRF-stimulated ACTH release in primary rat anterior pituitary cells; format: functional, cell-based; settings: pituitary gland cell

IC50 [nM] | SMILES
980 | CCCN(CC1CC1)c1nc(C)nc(C(=O)c2c(C)cc(C)cc2C)c1C

molecular target: T1, Corticotropin-releasing factor receptor 1; assay: Binding affinity for recombinant human CRF1 receptor; settings: not given

Ki [nM] | SMILES
> 10000 | Cc1cc(C)c(C(=O)c2nc(C)nc(N3CCCC3)c2C)c(C)c1
470 | CCN(c1ccccc1)c1nc(C)nc(C(=O)c2c(C)cc(C)cc2C)c1C
13 | CCCN(CC1CC1)c1nc(C)nc(C(=O)c2c(CC)cc(CC)cc2CC)c1C
810 | CCCN(CC1CC1)c1nc(C)nc(C(=O)c2ccc(OC)cc2OC)c1C
55 | CCCN(CC1CC1)c1nc(C)nc(C(=O)c2c(C)cc(C)cc2C)c1CC
79 | CCCN(CC1CC1)c1nc(C)nc(C(O)c2c(C)cc(C)cc2C)c1C (centres undefined)
> 10000 | CCCN(CC1CC1)c1cc(C(=O)c2c(C)c(C)c(C)c(C)c2C)nc(C)n1
540 | CCCN(CCO)c1nc(C)nc(C(=O)c2c(C)cc(C)cc2C)c1C
810 | CCCN(CC1CC1)c1nc(C)nc(C(=O)c2ccccc2C)c1C
26 | CCCN(CC1CC1)c1nc(C)nc(Cc2c(OC)cc(OC)cc2OC)c1C
> 10000 | CCCN(CC1CC1)c1nc(C)nc(C(C)(C)c2c(OC)cc(OC)cc2OC)c1C
38 | C=CCN(CC=C)c1nc(C)nc(C(=O)c2c(C)cc(C)cc2C)c1C
380 | COC[C@@H]1CCCN1c1nc(C)nc(C(=O)c2c(C)cc(C)cc2C)c1C
360 | CCCN(CC1CC1)c1nc(C)nc(C(O)c2c(CC)cc(CC)cc2CC)c1C (centres undefined)
5100 | CCCN(CC1CC1)c1nc(C)nc(C(=O)c2c(C)c(C)c(C)c(C)c2C)c1C
560 | C=C(c1nc(C)nc(N(CCC)CC2CC2)c1C)c1c(OC)cc(OC)cc1OC
58 | CCCN(CCC)c1nc(C)nc(C(=O)c2c(C)cc(C)cc2C)c1C
15 | CCCN(CC1CC1)c1nc(C)nc(C(=O)c2c(C)cc(C)cc2C)c1C
630 | CCCN(CC1CC1)c1cc(C)nc(C(=O)c2c(OC)cc(OC)cc2OC)n1
220 | CCC(CC)Nc1nc(C)nc(C(=O)c2c(C)cc(C)cc2C)c1C
31 | C=CCc1c(C(=O)c2c(C)cc(C)cc2C)nc(C)nc1N(CCC)CC1CC1
200 | CCCN(CC1CC1)c1cc(C(=O)c2c(C)cc(C)cc2C)nc(C)n1
38 | CCCN(CC1CC1)c1nc(C)nc(C(=O)c2c(OC)cc(OC)cc2OC)c1C
2.7 | CCCN(CC1CC1)c1nc(C)nc(Nc2c(Cl)cc(Cl)cc2Cl)c1Cl
> 10000 | Cc1cc(C)c(C(=O)c2nc(C)nc(N3CCOCC3)c2C)c(C)c1
1100 | CCCN(CC1CC1)c1cc(C(=O)c2c(OC)cc(OC)cc2OC)nc(C)n1
